This is a sample that favours compounds with a hit; in the whole collection about 1.9% have one here.
Hck-Nef inh: blocks Nef-activated human Hck kinase | P08631 | Recombinant Hck-YEEI plus Nef, Z-Lyte FRET kinase assay | inhibition, % at 20 µM | hit rate 0.68% among 220,000 | AID 463187;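 active = Hck-Nef kinase inhibition above about 50%, limit read from the data; inactive = inhibition below that limit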;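 also: 0% = DMSO with Hck plus Nef and 100% = Hck alone without Nef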
Target sequence (P08631 whole entry, looked up): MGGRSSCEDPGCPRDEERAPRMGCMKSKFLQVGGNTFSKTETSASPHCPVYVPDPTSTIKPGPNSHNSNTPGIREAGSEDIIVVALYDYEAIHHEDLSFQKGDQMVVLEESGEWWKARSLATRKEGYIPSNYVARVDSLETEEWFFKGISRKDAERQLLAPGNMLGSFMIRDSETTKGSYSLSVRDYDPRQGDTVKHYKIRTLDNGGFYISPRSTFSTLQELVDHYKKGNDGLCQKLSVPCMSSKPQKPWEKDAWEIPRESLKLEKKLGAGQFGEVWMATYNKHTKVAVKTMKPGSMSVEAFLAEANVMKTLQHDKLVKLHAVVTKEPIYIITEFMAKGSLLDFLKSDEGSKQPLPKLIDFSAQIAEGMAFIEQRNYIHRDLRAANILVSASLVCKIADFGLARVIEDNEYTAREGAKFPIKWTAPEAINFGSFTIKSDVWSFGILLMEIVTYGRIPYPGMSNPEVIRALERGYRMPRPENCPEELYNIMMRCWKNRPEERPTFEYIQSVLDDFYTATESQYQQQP
RanGTP-Impb inh: inhibitors of RanGTP-importin-beta interaction, primary screen, biochemical, FRET, CFP-Ran, YFP-importin-beta, homogeneous; cell-free CFP-Ran/YFP-importin-beta FRET ratio; inhibition, % (no concentration beside the values); hit rate 1.1% among 300,000; AID 2216;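 active = more than half of the replicate wells show a fall in the fluorescence ratio signal beyond about 16%, limit read from the data, passing the limit was not always enough; inconclusive = exactly half of the replicate wells pass the set limit; inactive = fewer than half of replicates pass the limit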;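 also: 0% = DMSO wells and 100% = Ran loaded with GDP instead of GTP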
Runt-CBFb FRET: blocks binding of human RUNX1 Runt domain to CBFb. Q01196+Q13951. Cerulean-Runt/Venus-CBFb FRET ratio 530/480, 1 h. inhibition, % at 20 µM. hit rate 0.46% among 220,000. AID 1496;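 active = inhibition over about 50% at 20 µM in the single-dose screen, limit read from the data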;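 also: 0% = DMSO wells and 100% = excess unlabeled CBFb competitor control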
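Assay system: Cerulean-Runt domain fusion protein, energy donor; Signal: fluorescence energy transfer, 422 nm excitation, 530/480 nm emission; Timing: 1 h compound exposure, room temperature; Control set: unlabeled CBFb; Medium: Tris buffer pH 7.5 with salts and BSA; Compound: single test concentration of 20 µM, 1% DMSO final; Probe or stimulus: Venus-CBFb 100 nM.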
Runt-SMMHC FRET: inhibitors of human RUNX1 Runt domain binding to CBFb-SMMHC | hit rate 0.74% among 220,000 | Cerulean-Runt/Venus-CBFb-SMMHC FRET ratio 530/480, 1 h | AID 1434 | inhibition, % at 20 µM;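 active = mean inhibition across duplicate retests at 20 µM reaching about 50%, limit read from the data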;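 also: 0% = DMSO wells and 100% = wells with excess untagged CBFb-SMMHC; inhibitors lower the FRET ratio by blocking Runt binding to CBFb-SMMHC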
YIC FRET counter: counter-screen: alters YIC FRET probe signal. hit rate 40% among 1,000. Purified YIC probe, intramolecular FRET ratio YFP/CFP. shares compounds with RanGTP-Impb inh. IC50, µM;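 active = fitted half-maximal inhibitory concentration no more than tenfold above the top dose tested; inconclusive = flat fit with 30 to 70% activity, or poor fit; inactive = half-maximal concentration beyond tenfold above the top dose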
Active calls of the source: *; ? = inconclusive; · = no result given.

SMILES	Hck-Nef inh	RanGTP-Impb inh	Runt-CBFb FRET	Runt-SMMHC FRET	YIC FRET counter
C/C(=N\NC(=O)c1c(C)nc2ccccn12)c1ccc(O)cc1O	·	21*	·	·	48*
O=C1C=C(NCc2ccccc2)c2ccccc2C1=O	27	?	3	4	·
COC(=O)C1=CN(Cc2cccs2)C=C(C(=O)OC)C1c1ccc(OC)cc1OC	68*	40*	105*	91*	7*
COc1ccc(C(=O)NCCc2nnc3ccc(SCC(=O)N4CCCC4)nn23)cc1	·	-3	·	·	·
COc1ccc(/C=C(/C#N)C(=O)Nc2cccnc2)cc1OC	9	-1	0	1	·
C=CCOc1ccccc1C1C2=C(CC(C)(C)CC2=O)Nc2c1c(=O)n(C)c(=O)n2C (stereo unspecified)	8	2	24	46	·
CCOC(=O)C1CCN(C(=O)COC(=O)c2ccc3[nH]c4c(c3c2)CCCC4)CC1	·	19*	·	·	>50
COc1ccc(C(CNC(=O)c2cc(F)c(F)c(F)c2F)N2CCOCC2)cc1 (stereo unspecified)	-3	19*	0	1	>50
Cc1cc(C)c2c(n1)nn1c(NCCCN(C)C)cc(C)nc21	33	30*	22	64*	27*
COc1cccc(NC(=O)CSc2ncc(S(=O)(=O)c3ccccc3)c(=O)[nH]2)c1	13	30*	-1	0	>50
Cc1ccc(-c2cc(C(=O)Nc3sc4c(c3C(=O)NCc3ccco3)CCC4)[nH]n2)c(O)c1	3	?	-8	-19	·
COc1ccc(C(=O)Oc2c(CN3CCOCC3)cc(Cl)c3cccnc23)cc1	-1	25*	4	2	>50
CCn1cc(C(=O)O)c(=O)c2cc(F)c(N/N=C/c3ccccc3[N+](=O)[O-])cc21	1	4	0	5	·
CCOc1ccc(C2C3=C(CC(C)(C)CC3=O)N(CC(=O)O)C3=C2C(=O)CC(C)(C)C3)cc1OCC	·	3	·	·	·
CC1C/C(=N/NC(=O)c2cccc(F)c2)c2ccc(O)cc2C1 (stereo unspecified)	0	2	0	-2	·
O=C(OCc1c(Cl)cccc1Cl)c1cccnc1Cl	17	4	1	0	·
C=CCn1c(SCC(=O)N2CCCCC2)nnc1-c1ccncc1	11	36*	0	-2	>50
CC(=O)O[C@]1(C(C)=O)CC[C@H]2[C@@H]3C=CC4=CC(=O)C=C[C@]4(C)[C@H]3CC[C@@]21C	·	5	·	·	·
CCN(CC)S(=O)(=O)c1ccc(NC(=O)c2cccc3c2C(=O)N(CCOC)C3)cc1	2	19*	-5	8	>50
COc1ccc2oc(=N)c(-c3nnc4n3CCCCC4)cc2c1	-12	10	5	4	·
COc1ccc(C(=O)COC(=O)CN2C(=O)c3ccccc3C2=O)c(OC)c1	·	1	·	·	·
CCC(C)C(=O)Nc1cc(C(=O)OC)ccc1C(=O)OC (stereo unspecified)	2	5	3	-1	·
Cc1ccc(C2C(C#N)=C(N)Oc3cc4c(cc32)OCO4)cc1 (stereo unspecified)	5	12	24	33	·
COC(=O)C1=CN(Cc2ccc(F)cc2)C=C(C(=O)OC)C1c1ccc(O)c(OC)c1	·	10	·	·	·
Cc1cc(C(=O)N/N=C2\CC(=O)CC(C)(C)C2)n[nH]1	-2	16*	-1	-9	>50
SMILES	Hck-Nef inh	RanGTP-Impb inh	Runt-CBFb FRET	Runt-SMMHC FRET	YIC FRET counter
C=CCN1C(=O)[C@]2(c3ccccc31)C1CCCC=C1C(C#N)=C(N)C2(C#N)C#N (stereo partly specified)	1	-1	-7	-37	·
Cn1c(CNC(=O)CCNC(=O)c2cccc(Cl)c2)cc(=O)n(C)c1=O	·	0	·	·	·
CCc1ccc2c(CN(C)Cc3ccc(OC(F)F)c(OC)c3)cc(=O)oc2c1	·	-3	·	·	·
CN(C)c1cc(-c2cccc(C(F)(F)F)c2)oc(=O)c1Cl	·	1	·	·	·
Cn1nccc1C(=O)Nc1nnc(C2CC2)s1	·	-4	·	·	·
CC(C)S(=O)(=O)c1nsc2nc(=O)c(/C=C3\C=Nc4ccccc43)c(N)n12	2	31*	35	80*	9.7*
COc1ccc(C(=O)Oc2ccc3ccc(=O)oc3c2)cc1	·	0	·	·	·
CC1(C)C(C#N)=C(N)Oc2c1c(=O)oc1ccccc21	2	4	-1	-3	·
O=c1c2cc(NC(=S)N3CCC(N4CCCCC4)CC3)ccc2nc2n1CCCCC2	20	23*	1	-3	>50
COc1cccc(N2CCN(C(=O)c3cc4c(=O)n(Cc5ccccc5)ccc4nc3C)CC2)c1	·	16*	·	·	>50
O=C(NC1CCCCCC1)C(=S)NCCc1ccccc1	28	25*	20	-3	>50
NNC(=O)c1cc2nc(-c3cccs3)cc(C(F)(F)F)n2n1	-31	27*	2	3	>50
COCc1ccc(CN2CCCC(CO)(Cc3cccc(OC)c3)C2)o1 (stereo unspecified)	-4	-3	0	3	·
Nc1nnc(Sc2ncccc2[N+](=O)[O-])s1	22	1	-2	0	·
CC1=C(C(=O)OCCOC(C)C)C(c2cccnc2)C2=C(CCCC2=O)N1 (stereo unspecified)	13	2	25	46	·
CC(C)C(C)NC(=O)CN1C(=O)NC2(CCc3ccccc32)C1=O (stereo unspecified)	·	0	·	·	·
Cc1nn(-c2ccccc2)c2sc(C(=O)C(C#N)c3ccccn3)cc12 (stereo unspecified)	·	·	-156	-100	·
Cc1cc(Nc2ccccc2)nn1C(=O)c1ccccc1	3	18*	-2	-6	>50
COCCn1c(=O)[nH]c2cc(C(=O)NCC3CCCO3)ccc2c1=O (stereo unspecified)	5	2	2	1	·
CCSc1nnc(-c2cc(Br)ccc2N=Cc2c(C)[nH]n(-c3ccccc3)c2=O)c(=O)[nH]1	7	18*	-1	-10	>50
O=S1(=O)N=C(Nc2nncs2)c2ccccc21	0	0	2	-10	·
CC(Sc1cccc[n+]1[O-])C(=O)Nc1ccc(Oc2ccccc2)cc1 (stereo unspecified)	20	10	-1	2	·
Cc1ccc2nc(NCC(=O)O)nc(-c3ccccc3)c2c1	14	22*	23	-14	48*
CC(=S)/C=C1\Sc2ccccc2N1C	1	-1	48	37	·
CCOc1ccc(C2C(C(=O)OC)=CN(CCOC)C=C2C(=O)OC)cc1	58*	21*	102*	107*	15*
SMILES	Hck-Nef inh	RanGTP-Impb inh	Runt-CBFb FRET	Runt-SMMHC FRET	YIC FRET counter
Cc1ccc(NC(=O)CCN2C(=O)OC(C)(C)C2(C)O)cc1 (stereo unspecified)	25	3	0	-18	·
COc1ccccc1/C=C1\N=C(C(C)(C)C)OC1=O	·	3	·	·	·
CC(C)(C)CN1CCC(n2nccc2NC(=O)c2ccccc2Cl)CC1	·	20*	·	·	>50
CCOC(=O)c1c(NC(=O)CN2CCCc3ccccc32)sc(C(C)=O)c1C	1	21*	-2	-4	>50
O=C(NCCN1CCCC1)c1cc(-c2ccncc2)nc2ccc(S(=O)(=O)N3CCOCC3)cc12	-3	4	1	1	·
O=C(O)Cn1nc(-c2ccccc2)ccc1=O	·	-3	·	·	·
COC(=O)Nc1ccc(NC(C)=O)cc1	1	17*	-1	0	>50
